Results on 13 compounds are retold here after ChEMBL document CHEMBL3525926, “CYP2C9-mediated metabolic activation of losartan detected by a highly sensitive cell-based screening assay” (Drug Metab Dispos, 2011).

Common to all, as to format: ADME, cell-based
Common to all, as to conditions: hepg2, 24 h

Data set [1] deals with T1, Cytochrome P450 2C9 (Homo sapiens, UniProt P11712). The data set can be described thus: Metabolic activation assessed as CYP2C9 activation-induced cytotoxicity in human HepG2 cells transfected with human AdCYP2C9 at MOI 10 for 2 days in presence of siNrf2 at 25 to 100 uM after 24 hrs by WST-8 assay.
Data set [2] addresses T1, Cytochrome P450 2C9. The data set can be described thus: Metabolic activation assessed as CYP2C9 activation-induced cytotoxicity in human HepG2 cells transfected with human AdCYP2C9 at MOI 10 for 2 days in presence of siNrf2 at 25 to 75 uM after 24 hrs by WST-8 assay. An outline of the steps:
(§1)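 HepG2 cells reverse-transfected with 10 nM siNrf2 at seeding (1.0×10^4 cells/well), incubated 24 h, then infected with CYP2C9-expressing adenovirus (AdGFP as control) at MOI 10 for 2 days in 5% FBS medium. Drugs added for 24 h. Viability read by WST-8 (absorbance 450 nm) or CellTiter-Glo ATP luminescence. Expressed as % of untreated cells; means ± S.D., n = 3; two-tailed t test versus AdGFP cells.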
(Tetrazolium dyes change colour on reduction, which living cells bring about.)

The target in data set [3] is T1, Cytochrome P450 2C9. The data set can be described thus: Metabolic activation assessed as CYP2C9 activation-induced cytotoxicity in human HepG2 cells transfected with human AdCYP2C9 at MOI 10 for 2 days in presence of siNrf2 at 50 to 200 uM after 24 hrs by WST-8 assay. An outline of the steps: as §1
The target of data set [4] is T1, Cytochrome P450 2C9. Briefly: Metabolic activation assessed as CYP2C9 activation-induced cytotoxicity in human HepG2 cells transfected with human AdCYP2C9 at MOI 10 for 2 days in presence of siNrf2 at 100 uM after 24 hrs by WST-8 assay. In short, it runs like this: as §1
Data set [5] deals with T1, Cytochrome P450 2C9. Briefly: Metabolic activation assessed as CYP2C9 activation-induced cytotoxicity in human HepG2 cells transfected with human AdCYP2C9 at MOI 10 for 2 days in presence of siScramble at 25 to 100 uM after 24 hrs by ATP assay. An outline of the steps:
(§2)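 HepG2 cells reverse-transfected with 10 nM scrambled control siRNA at seeding (1.0×10^4 cells/well), then after 24 h infected with CYP2C9-expressing adenovirus (AdGFP control) at MOI 10 for 2 days. Drugs added for 24 h. Viability by CellTiter-Glo ATP luminescence, as % of untreated cells; means ± S.D., n = 3; two-tailed t test versus AdGFP cells.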

The target in data set [6] is T1, Cytochrome P450 2C9. Briefly: Metabolic activation assessed as CYP2C9 activation-induced cytotoxicity in human HepG2 cells transfected with human AdCYP2C9 at MOI 10 for 2 days in presence of siNrf2 at 100 to 200 uM after 24 hrs by WST-8 assay. In short, it runs like this:
as §1

Data set [7] addresses T1, Cytochrome P450 2C9. The data set can be described thus: Metabolic activation assessed as CYP2C9 activation-induced cytotoxicity in human HepG2 cells transfected with human AdCYP2C9 at MOI 10 for 2 days in presence of siScramble at 50 to 200 uM after 24 hrs by ATP assay. An outline of the steps:
as §2

The target of data set [8] is T1, Cytochrome P450 2C9. The data set can be described thus: Metabolic activation assessed as CYP2C9 activation-induced cytotoxicity in human HepG2 cells transfected with human AdCYP2C9 at MOI 10 for 2 days in presence of siNrf2 at 50 to 200 uM after 24 hrs by ATP assay. In short, it runs like this: as §1

T1 sequence (P11712 whole entry): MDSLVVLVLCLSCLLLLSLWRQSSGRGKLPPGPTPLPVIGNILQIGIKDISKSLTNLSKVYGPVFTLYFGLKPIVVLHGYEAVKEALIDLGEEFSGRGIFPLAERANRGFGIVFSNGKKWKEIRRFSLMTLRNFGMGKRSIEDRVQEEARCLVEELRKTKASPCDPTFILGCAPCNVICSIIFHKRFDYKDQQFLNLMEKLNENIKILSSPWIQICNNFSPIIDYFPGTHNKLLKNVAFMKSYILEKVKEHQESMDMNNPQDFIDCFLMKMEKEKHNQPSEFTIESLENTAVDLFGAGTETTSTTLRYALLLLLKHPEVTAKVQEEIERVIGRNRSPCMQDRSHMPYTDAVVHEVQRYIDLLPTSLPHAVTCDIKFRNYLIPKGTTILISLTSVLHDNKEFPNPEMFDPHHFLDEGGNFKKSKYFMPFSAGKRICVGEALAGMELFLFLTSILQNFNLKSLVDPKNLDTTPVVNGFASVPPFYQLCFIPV

For the compound `CCCCc1nc(Cl)c(C=O)n1Cc1ccc(-c2ccccc2-c2nn[nH]n2)cc1`, the Activity result on Cytochrome P450 2C9 [1] is listed as “Non-toxic”.
The same measure, in the same setting: to `CCCCc1nc(Cl)c(C(=O)O)n1Cc1ccc(-c2ccccc2-c2nn[nH]n2)cc1` [CARBOXYLIC ACID METABOLITE] belongs “Non-toxic”.
In the case of `CCCCc1ncc(/C=C(\Cc2cccs2)C(=O)O)n1Cc1ccc(C(=O)O)cc1` [EPROSARTAN], on Cytochrome P450 2C9 [1], the Activity result is given as “Toxic”.
For `CC(C)C(=O)Nc1ccc([N+](=O)[O-])c(C(F)(F)F)c1` [FLUTAMIDE], the Activity entry at Cytochrome P450 2C9 [2] is reported as “Non-toxic”.
For the compound `CC(C)n1c(/C=C/C(O)CC(O)CC(=O)O)c(-c2ccc(F)cc2)c2ccccc21` (stereo not drawn) [FLUVASTATIN], the values for the Activity result on Cytochrome P450 2C9 [3] and at Cytochrome P450 2C9 [4] were “Non-toxic” and “Toxic”, respectively.
Regarding `CCCCC1=NC2(CCCC2)C(=O)N1Cc1ccc(-c2ccccc2-c2nnn[nH]2)cc1` [IRBESARTAN], the Activity result at Cytochrome P450 2C9 [1] is reported as “Toxic”.
As for `CCCCc1nc(Cl)c(CO)n1Cc1ccc(-c2ccccc2-c2nn[nH]n2)cc1` [LOSARTAN], the Activity result is “Toxic” at Cytochrome P450 2C9 [1] and “Non-toxic” on Cytochrome P450 2C9 [5].
As to `CCCc1nc2c(C)cc(-c3nc4ccccc4n3C)cc2n1Cc1ccc(-c2ccccc2C(=O)O)cc1` [TELMISARTAN], the Activity entry on Cytochrome P450 2C9 [1] is on record as “Toxic”.
In the case of `CN(C/C=C/C#CC(C)(C)C)Cc1cccc2ccccc12` [TERBINAFINE], the Activity result on Cytochrome P450 2C9 [1] and at Cytochrome P450 2C9 [5] was “Toxic” each time.
As for `O=C(O)COc1ccc(C(=O)c2cccs2)c(Cl)c1Cl` [TICRYNAFEN], the Activity entry on Cytochrome P450 2C9 [6] is “Toxic”; on Cytochrome P450 2C9 [7] it was “Non-toxic”; on Cytochrome P450 2C9 [8] it was “Toxic”.
In the case of `CCCC(CCC)C(=O)O` [VALPROIC ACID], the Activity result on Cytochrome P450 2C9 [3] is reported as “Non-toxic”.
As to `CCCCC(=O)N(Cc1ccc(-c2ccccc2-c2nnn[nH]2)cc1)[C@H](C(=O)O)C(C)C` [VALSARTAN], the Activity entry at Cytochrome P450 2C9 [1] was “Toxic”.
As for `Cc1ccc(-c2nc3ccc(C)cn3c2CC(=O)N(C)C)cc1` [ZOLPIDEM], the Activity entry at Cytochrome P450 2C9 [1] is recorded as “Toxic”.
